Laboratory results published in ChEMBL document CHEMBL1126868, “Inhibitors of blood platelet cAMP phosphodiesterase. 4. Structural variation of the side-chain terminus of water-soluble 1,3-dihydro-2H-imidazo[4,5-b]quinolin-2-one derivatives” (J Med Chem, 1993).
Values joined by “and” are separate entries in the source; they are usually repeats but may differ in a detail not shown here. Equal values may be shown once.

Columns and labels:
Homo sapiens [1] = species on record: Homo sapiens; experiment: Inhibition of human platelet aggregation induced by ADP after 3 min incubation with platelet rich plasma; assay type: functional; conditions: 0.05 h
Procedure, shortened: (§1)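 Human platelet-rich plasma was preincubated with drug for 3 min (standard) or 15 min, then aggregation was induced with 5.86 μM ADP. Aggregation at a range of drug concentrations was compared with vehicle-treated controls, and IC50 was taken from dose-response curves. Values are single, duplicate or triplicate (with SD) determinations.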

[2] = Aqueous solubility; assay type: physicochemical; conditions: read-out: S
Procedure, shortened: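 A 10-mg sample was placed in 0.5 mL water and diluted stepwise up to 10 mL, or until it dissolved. Solubility is reported in mg/mL.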

Homo sapiens [3] = species on record: Homo sapiens; experiment: Inhibition of human platelet aggregation induced by ADP after 15 min incubation with platelet rich plasma; assay type: functional; conditions: 0.25 h; procedure, shortened: as §1
[4] = % metabolized in monkey S-9 after 2 hours (1 ug/ml); assay type: ADME; conditions: simiiformes, monkey S-9 fraction; read-out: Activity
Procedure, shortened: (§2)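 Monkey liver homogenised at 0 °C in 3 volumes isotonic KCl (0.05 M phosphate, pH 7.4), spun 9000g 30 min to give S-9. Triplicate incubations at 37 °C for 2 h with cofactor mix (glucose-6-phosphate, NADP, nicotinamide, MgCl2), final drug 1 or 10 μg/mL. Parent measured by fluorescence HPLC after MeOH protein precipitation; % metabolized = 100% minus % remaining at 2 h versus t=0.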

[5] = % metabolized in monkey S-9 after 2 hours (10 ug/ml); assay type: ADME; conditions: simiiformes, monkey S-9 fraction; read-out: Activity; procedure, shortened: as §2
Phosphodiesterase 3 [6] = target: T1, Phosphodiesterase 3 (Homo sapiens, UniProt Q14432+Q13370); experiment: Inhibition of human platelet aggregation cAMP PDE in vitro; assay type: functional
Procedure, shortened: (§3)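 Human platelet cAMP PDE assay run as in an earlier protocol, except that the [3H]adenosine product was resolved on DEAE Sephadex. Values are means of duplicate (deviation under 50% of mean) or triplicate determinations.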

[7] = half-life (t1/2 min); assay type: ADME; conditions: for T1/2: 2 h
Procedure, shortened: (§4)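 Same monkey liver S-9 incubation (37 °C, final drug 1 or 10 μg/mL, triplicate). Aliquots taken at 0, 15, 30, 60, 90 and 120 min, quenched with MeOH and analysed for parent by fluorescence HPLC peak height. Half-life = ln 2 divided by the slope of a least-squares linear regression of peak height against time.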

[8] = t1/2 (min); assay type: ADME; procedure, shortened: as §4
Phosphodiesterase 3 [9] = target: T1, Phosphodiesterase 3; experiment: Inhibition of human blood platelet c-AMP phosphodiesterase; assay type: functional; procedure, shortened: as §3
[10] = % metabolized in monkey S-9 after 2 hours (10 ug/mL); assay type: ADME; conditions: simiiformes, monkey S-9 fraction; read-out: Activity; procedure, shortened: as §2

## CCOC(=O)N1CCC(n2nnnc2CCCCOc2ccc3[nH]c4nc(O)nc-4cc3c2)CC1
Homo sapiens [1]
  IC50: 100 nM
[2]
  solubility: < 1000 µg/mL

## Cl.O=C(NCCCOc1ccc2[nH]c3nc(O)nc-3cc2c1)N1CCN(CC2CCCCC2)CC1
Homo sapiens [1]
  IC50: 72 nM
[2]
  solubility: > 20000 µg/mL
Homo sapiens [3]
  IC50: 18 nM
[4]
  metabolised at 2 h, 1 ug/ml: 58.5%
[5]
  metabolised at 2 h, 10 ug/ml: 23.6%
Phosphodiesterase 3 [6]
  IC50: 1.13 nM

## Cl.O=S(=O)(CCCOc1ccc2[nH]c3nc(O)nc-3cc2c1)C1CCN(CC2CCCCC2)CC1
Homo sapiens [1]
  IC50: 30 nM
[2]
  solubility: > 10000 µg/mL
[7]
  half-life: 7.55 h
Homo sapiens [3]
  IC50: 8.4 nM
[5]
  metabolised at 2 h, 10 ug/ml: 15.2%
Phosphodiesterase 3 [6]
  IC50: 1.13 nM

## Cl.Oc1nc2cc3cc(OCCCc4nnnn4C4CCN(Cc5ccccc5)CC4)ccc3[nH]c-2n1
Homo sapiens [1]
  IC50: 39 nM
[2]
  solubility: > 10000 µg/mL
[7]
  half-life: 15.8 h
Homo sapiens [3]
  IC50: 4 nM
[4]
  metabolised at 2 h, 1 ug/ml: 7.2%
Phosphodiesterase 3 [6]
  IC50: 0.84 nM

## Cl.O=S(=O)(CCCOc1ccc2[nH]c3nc(O)nc-3cc2c1)C1CCN(Cc2ccccc2)CC1
Homo sapiens [1]
  IC50: 25 nM
[2]
  solubility: > 10000 µg/mL
Homo sapiens [3]
  IC50: 6.4 nM
[4]
  metabolised at 2 h, 1 ug/ml: 25.2%
[5]
  metabolised at 2 h, 10 ug/ml: 9.6%
Phosphodiesterase 3 [6]
  IC50: 0.63 nM

## Cl.Oc1nc2cc3cc(OCCCc4nnnn4C4CCN(Cc5ccc(F)cc5)CC4)ccc3[nH]c-2n1
Homo sapiens [1]
  IC50: 32 nM
[2]
  solubility: > 10000 µg/mL
[7]
  half-life: 24.6 h
Homo sapiens [3]
  IC50: 8 nM
[4]
  metabolised at 2 h, 1 ug/ml: 4.9%
Phosphodiesterase 3 [6]
  IC50: 1.03 nM

## Cl.Oc1nc2cc3cc(OCCCCc4nnnn4C4CCN(Cc5ccccc5)CC4)ccc3[nH]c-2n1
Homo sapiens [1]
  IC50: 31 nM
[2]
  solubility: > 5000 µg/mL

## CCC(CC)CN1CCC(n2nnnc2CCCOc2ccc3[nH]c4nc(O)nc-4cc3c2)CC1.Cl
Homo sapiens [1]
  IC50: 12 nM
[2]
  solubility: > 10000 µg/mL
[7]
  half-life: 3.37 h
Homo sapiens [3]
  IC50: 3 nM
[4]
  metabolised at 2 h, 1 ug/ml: 31.3%
Phosphodiesterase 3 [6]
  IC50: 0.81 nM

## CCC(CC)CN1CCC(S(=O)(=O)CCCCOc2ccc3[nH]c4nc(O)nc-4cc3c2)CC1.Cl
Homo sapiens [1]
  IC50: 21 nM
[2]
  solubility: 5000 µg/mL

## Cl.Oc1nc2cc3cc(OCCCc4nnnn4C4CCN(CCc5ccccc5)CC4)ccc3[nH]c-2n1
Homo sapiens [1]
  IC50: 83 nM
[2]
  solubility: < 5000 µg/mL

## Cl.Oc1nc2cc3cc(OCCCc4nnnn4C4CCN(CC5CCCCC5)CC4)ccc3[nH]c-2n1
Homo sapiens [1]
  IC50: 16 nM
[2]
  solubility: > 10000 µg/mL
[7]
  half-life: 5.13 h
Homo sapiens [3]
  IC50: 3 nM
[4]
  metabolised at 2 h, 1 ug/ml: 22.9%
Phosphodiesterase 3 [6]
  IC50: 0.81 nM

## Cl.O=C(NCCCOc1ccc2[nH]c3nc(O)nc-3cc2c1)N1CCN(Cc2ccc(F)cc2)CC1
Homo sapiens [1]
  IC50: 350 nM
[2]
  solubility: > 20000 µg/mL
[7]
  half-life: 1.08 h
Homo sapiens [3]
  IC50: 50 nM
[5]
  metabolised at 2 h, 10 ug/ml: 70%
Phosphodiesterase 3 [6]
  IC50: 2.78 nM

## CCC(CC)CN1CCN(C(=O)NCCCOc2ccc3[nH]c4nc(O)nc-4cc3c2)CC1.Cl
Homo sapiens [1]
  IC50: 42 nM
[2]
  solubility: > 20000 µg/mL
[7]
  half-life: 2.68 h
Homo sapiens [3]
  IC50: 7 nM
[5]
  metabolised at 2 h, 10 ug/ml: 37.3%
Phosphodiesterase 3 [6]
  IC50: 1.25 nM

## CCC(CC)CN1CCN(S(=O)(=O)CCCOc2ccc3[nH]c4nc(O)nc-4cc3c2)CC1.Cl
Homo sapiens [1]
  IC50: 160 nM
[2]
  solubility: > 10000 µg/mL
[7]
  half-life: 2.87 h
Homo sapiens [3]
  IC50: 40 nM
[5]
  metabolised at 2 h, 10 ug/ml: 38.8%
Phosphodiesterase 3 [6]
  IC50: 5.14 nM

## Cl.O=S(=O)(CCCOc1ccc2[nH]c3nc(O)nc-3cc2c1)N1CCN(CC2CCCCC2)CC1
Homo sapiens [1]
  IC50: 110 nM
[2]
  solubility: > 20000 µg/mL
[7]
  half-life: 2.02 h
Homo sapiens [3]
  IC50: 60 nM
[5]
  metabolised at 2 h, 10 ug/ml: 49.4%
Phosphodiesterase 3 [6]
  IC50: 2.56 nM

## CC(C)CN1CCN(C(=O)NCCCOc2ccc3[nH]c4nc(O)nc-4cc3c2)CC1.Cl
Homo sapiens [1]
  IC50: 180 nM
[2]
  solubility: > 20000 µg/mL

## COc1ccc(CN2CCN(S(=O)(=O)CCCOc3ccc4[nH]c5nc(O)nc-5cc4c3)CC2)cc1.Cl
Homo sapiens [1]
  IC50: 460 nM
[2]
  solubility: > 20000 µg/mL

## Cl.O=C(NCCCOc1ccc2[nH]c3nc(O)nc-3cc2c1)N1CCN(Cc2ccccc2)CC1
Homo sapiens [1]
  IC50: 310 nM
[2]
  solubility: > 20000 µg/mL
[7]
  half-life: 2.17 h
Homo sapiens [3]
  IC50: 50 nM
[5]
  metabolised at 2 h, 10 ug/ml: 46.8%
Phosphodiesterase 3 [6]
  IC50: 1.11 nM

## Cl.O=S(=O)(CCCOc1ccc2[nH]c3nc(O)nc-3cc2c1)C1CCN(Cc2ccc(F)cc2)CC1
Homo sapiens [1]
  IC50: 20 nM
[8]
  half-life: 2 h
[2]
  solubility: > 10000 µg/mL
Homo sapiens [3]
  IC50: 8.4 nM
Phosphodiesterase 3 [9]
  IC50: 1 nM
[10]
  metabolised at 2 h, 10 ug/mL: 53%

## Cl.O=S(=O)(CCCCOc1ccc2[nH]c3nc(O)nc-3cc2c1)C1CCN(Cc2ccccc2)CC1
Homo sapiens [1]
  IC50: 42 nM
[2]
  solubility: 5000 µg/mL

## CCC(CC)CN1CCC(S(=O)(=O)CCCOc2ccc3[nH]c4nc(O)nc-4cc3c2)CC1.Cl
Homo sapiens [1]
  IC50: 39 nM
[2]
  solubility: < 10000 µg/mL
[7]
  half-life: 6.08 h
  T1/2: 7.05 h
Homo sapiens [3]
  IC50: 9 nM
[4]
  metabolised at 2 h, 1 ug/ml: 17%
[5]
  metabolised at 2 h, 10 ug/ml: 22.4%
Phosphodiesterase 3 [6]
  IC50: 1.13 nM

## Cl.O=S(=O)(CCCOc1ccc2[nH]c3nc(O)nc-3cc2c1)N1CCN(Cc2ccc(F)cc2)CC1
Homo sapiens [1]
  IC50: 280 nM
[2]
  solubility: > 20000 µg/mL
[7]
  half-life: 6.75 h
  T1/2: 4.02 h
Homo sapiens [3]
  IC50: 35 nM
[4]
  metabolised at 2 h, 1 ug/ml: 29.4%
[5]
  metabolised at 2 h, 10 ug/ml: 18%
Phosphodiesterase 3 [6]
  IC50: 4.96 nM

## Cl.O=S(=O)(CCCOc1ccc2[nH]c3nc(O)nc-3cc2c1)N1CCN(Cc2ccccc2)CC1
Homo sapiens [1]
  IC50: 130 nM
[2]
  solubility: > 20000 µg/mL
Homo sapiens [3]
  IC50: 60 nM
[4]
  metabolised at 2 h, 1 ug/ml: 67.7%
[5]
  metabolised at 2 h, 10 ug/ml: 21.2%
Phosphodiesterase 3 [6]
  IC50: 5.42 nM

## Cl.Cl.O=C(NCCCOc1ccc2[nH]c3nc(O)nc-3cc2c1)N1CCN(Cc2ccc(Cl)cc2)CC1
Homo sapiens [1]
  IC50: 290 nM
[2]
  solubility: 200 µg/mL

## O=C(CCCOc1ccc2[nH]c3nc(O)nc-3cc2c1)N1CCN(CC2CCCCC2)CC1
[7]
  T1/2: 5.55 h and 2.4 h
[4]
  metabolised at 2 h, 1 ug/ml: 40.6%
[5]
  metabolised at 2 h, 10 ug/ml: 21.7%
